Reference: ChEMBL document CHEMBL2203244, “Discovery and optimization of a series of 2-aminothiazole-oxazoles as potent phosphoinositide 3-kinase γ inhibitors” (Bioorg Med Chem Lett, 2012)
≈ marks a conversion by molar mass, not a printed value.

How the values were obtained:
[1] = molecular target: Phosphatidylinositol 4,5-bisphosphate 3-kinase catalytic subunit alpha isoform (Homo sapiens, UniProt P42336); assay: Inhibition of human PI3Kalpha using phosphatidylinositol as substrate and [33gammaP]ATP after 2 hrs by scintillation counting
In short: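 Recombinant human PI3Kα (20 ng) incubated 2 h at 30 °C in 20 mM Tris–HCl pH 7.4, 5 mM MgCl₂, 5 mM DTT with unlabelled ATP plus [γ-³³P]ATP and lipid vesicles of PtdIns and 25 µM PtdSer (final), with inhibitor or DMSO. Stopped with 25 mM EDTA, captured on phospholipid scintillant-coated plate, PBS-washed, bound counts per second read.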

[2] = molecular target: Phosphatidylinositol 4,5-bisphosphate 3-kinase catalytic subunit gamma isoform (Mus musculus, UniProt Q9JHG7); assay: Inhibition of PI3Kgamma in mouse RAW264.7 cells assessed as inhibition of C5a-induced PKB/Akt phosphorylation incubated for 30 mins prior to C5a-induction measured after 5 mins by immunostaining method; assay type: cell-based
In short: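 Raw264.7 murine macrophage-like cells seeded at 8 × 10⁶ per well, grown 24 h, switched to serum-free 0.1% BSA medium for 3 h at 37 °C. Pretreated with or without a range of inhibitor concentrations for 30 min, then stimulated with 5 nM C5a for 5 min at 37 °C. PKB/Akt phosphorylation scored as the cellular read-out.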

Homo sapiens = species: Homo sapiens; assay: Selectivity ratio of IC50 for human PI3Kalpha to IC50 for human PI3Kgamma
In short: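 Human PI3Kα and PI3Kγ (20 ng each) assayed by the same radiometric lipid-kinase procedure: 2 h at 30 °C, pH 7.4 Tris buffer with MgCl2 and DTT, [33P]ATP and PtdIns/PtdSer vesicles, stopped with EDTA, captured on scintillant-coated plates and counted. Ratio taken as the PI3Kα IC50 divided by the PI3Kγ IC50.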

[3] = molecular target: T1, Phosphatidylinositol 4,5-bisphosphate 3-kinase catalytic subunit gamma isoform (Homo sapiens, UniProt P48736); assay: Inhibition of human PI3Kgamma using phosphatidylinositol as substrate and [33gammaP]ATP after 2 hrs by scintillation counting
In short: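 Recombinant human PI3Kγ (20 ng) incubated 2 h at 30 °C with test inhibitor or DMSO in 20 mM Tris–HCl pH 7.4, 5 mM MgCl2, 5 mM DTT, with ATP/[33P]ATP and PtdIns/PtdSer lipid vesicles as substrate. Reaction stopped with 25 mM EDTA. Product captured on phospholipid scintillant-coated plates, washed with PBS, and bound radioactivity counted by scintillation.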

[4] = molecular target: T1, Phosphatidylinositol 4,5-bisphosphate 3-kinase catalytic subunit gamma isoform
[5] = Aqueous solubility of the compound; assay type: physicochemical; conditions: water (aqueous)
In short: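 Solubility determined in water.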

[6] = Permeability of the compound at pH 6.2 by PAMPA assay; assay type: ADME; conditions: read-out: permeability
In short: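 PAMPA membrane permeability measured at pH 6.2, reported as Pe in cm/s.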

Chain of Phosphatidylinositol 4,5-bisphosphate 3-kinase catalytic subunit alpha isoform (P42336 whole entry, canonical isoform): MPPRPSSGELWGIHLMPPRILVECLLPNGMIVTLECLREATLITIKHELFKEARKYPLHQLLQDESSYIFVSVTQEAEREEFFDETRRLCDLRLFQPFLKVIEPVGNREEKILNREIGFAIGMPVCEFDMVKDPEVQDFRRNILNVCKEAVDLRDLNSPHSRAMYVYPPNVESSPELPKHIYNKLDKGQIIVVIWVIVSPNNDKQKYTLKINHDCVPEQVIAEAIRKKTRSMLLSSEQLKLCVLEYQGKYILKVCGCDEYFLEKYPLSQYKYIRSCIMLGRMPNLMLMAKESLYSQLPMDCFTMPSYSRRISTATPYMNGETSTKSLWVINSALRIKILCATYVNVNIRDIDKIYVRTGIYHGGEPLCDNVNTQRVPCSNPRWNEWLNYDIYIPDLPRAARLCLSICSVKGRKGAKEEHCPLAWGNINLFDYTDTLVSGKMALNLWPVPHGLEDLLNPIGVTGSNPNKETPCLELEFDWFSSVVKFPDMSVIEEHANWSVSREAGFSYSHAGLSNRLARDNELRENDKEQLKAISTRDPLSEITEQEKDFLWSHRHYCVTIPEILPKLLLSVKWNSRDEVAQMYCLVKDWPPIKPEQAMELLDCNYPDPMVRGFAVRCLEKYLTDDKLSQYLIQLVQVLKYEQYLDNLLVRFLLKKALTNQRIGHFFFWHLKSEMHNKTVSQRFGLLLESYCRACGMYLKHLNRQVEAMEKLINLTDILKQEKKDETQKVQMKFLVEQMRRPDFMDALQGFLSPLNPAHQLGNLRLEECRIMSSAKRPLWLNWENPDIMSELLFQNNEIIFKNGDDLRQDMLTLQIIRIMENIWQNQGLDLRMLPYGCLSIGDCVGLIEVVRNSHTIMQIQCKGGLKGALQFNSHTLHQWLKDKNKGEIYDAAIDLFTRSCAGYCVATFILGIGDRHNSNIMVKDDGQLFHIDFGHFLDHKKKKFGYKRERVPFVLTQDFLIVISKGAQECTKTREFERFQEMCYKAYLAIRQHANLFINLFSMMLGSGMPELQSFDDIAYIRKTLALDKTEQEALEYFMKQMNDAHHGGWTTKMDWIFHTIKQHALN
Chain of Phosphatidylinositol 4,5-bisphosphate 3-kinase catalytic subunit gamma isoform (Mus musculus, UniProt Q9JHG7) (Q9JHG7 whole entry, canonical isoform): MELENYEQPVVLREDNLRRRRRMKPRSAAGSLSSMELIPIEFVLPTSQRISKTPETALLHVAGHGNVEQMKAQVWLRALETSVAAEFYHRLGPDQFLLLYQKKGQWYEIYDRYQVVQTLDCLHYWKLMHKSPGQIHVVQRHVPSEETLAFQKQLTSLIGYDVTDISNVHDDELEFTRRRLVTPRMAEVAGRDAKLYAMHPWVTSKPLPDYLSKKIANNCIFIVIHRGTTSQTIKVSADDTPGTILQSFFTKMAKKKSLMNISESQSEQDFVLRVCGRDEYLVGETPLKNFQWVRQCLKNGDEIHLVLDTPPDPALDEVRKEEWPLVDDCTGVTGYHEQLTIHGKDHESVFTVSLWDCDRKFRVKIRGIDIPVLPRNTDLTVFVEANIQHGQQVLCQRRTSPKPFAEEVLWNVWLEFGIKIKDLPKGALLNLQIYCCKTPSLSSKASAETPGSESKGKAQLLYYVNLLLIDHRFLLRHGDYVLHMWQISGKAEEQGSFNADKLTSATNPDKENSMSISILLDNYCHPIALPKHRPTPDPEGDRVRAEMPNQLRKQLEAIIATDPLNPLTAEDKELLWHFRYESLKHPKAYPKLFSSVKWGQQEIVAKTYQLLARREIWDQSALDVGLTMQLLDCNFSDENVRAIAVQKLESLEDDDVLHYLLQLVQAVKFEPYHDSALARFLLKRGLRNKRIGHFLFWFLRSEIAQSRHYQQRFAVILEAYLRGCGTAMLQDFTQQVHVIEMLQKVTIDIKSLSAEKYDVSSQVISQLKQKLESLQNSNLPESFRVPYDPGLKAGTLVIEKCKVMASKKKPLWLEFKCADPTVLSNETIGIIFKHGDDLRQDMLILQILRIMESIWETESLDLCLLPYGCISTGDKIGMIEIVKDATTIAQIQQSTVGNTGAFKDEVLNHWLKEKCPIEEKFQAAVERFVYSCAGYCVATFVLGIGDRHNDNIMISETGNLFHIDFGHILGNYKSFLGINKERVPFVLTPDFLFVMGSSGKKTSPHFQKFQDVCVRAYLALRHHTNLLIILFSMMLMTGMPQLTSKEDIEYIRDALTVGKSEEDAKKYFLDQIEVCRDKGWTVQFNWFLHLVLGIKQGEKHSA
T1 sequence (P48736 whole entry, canonical isoform): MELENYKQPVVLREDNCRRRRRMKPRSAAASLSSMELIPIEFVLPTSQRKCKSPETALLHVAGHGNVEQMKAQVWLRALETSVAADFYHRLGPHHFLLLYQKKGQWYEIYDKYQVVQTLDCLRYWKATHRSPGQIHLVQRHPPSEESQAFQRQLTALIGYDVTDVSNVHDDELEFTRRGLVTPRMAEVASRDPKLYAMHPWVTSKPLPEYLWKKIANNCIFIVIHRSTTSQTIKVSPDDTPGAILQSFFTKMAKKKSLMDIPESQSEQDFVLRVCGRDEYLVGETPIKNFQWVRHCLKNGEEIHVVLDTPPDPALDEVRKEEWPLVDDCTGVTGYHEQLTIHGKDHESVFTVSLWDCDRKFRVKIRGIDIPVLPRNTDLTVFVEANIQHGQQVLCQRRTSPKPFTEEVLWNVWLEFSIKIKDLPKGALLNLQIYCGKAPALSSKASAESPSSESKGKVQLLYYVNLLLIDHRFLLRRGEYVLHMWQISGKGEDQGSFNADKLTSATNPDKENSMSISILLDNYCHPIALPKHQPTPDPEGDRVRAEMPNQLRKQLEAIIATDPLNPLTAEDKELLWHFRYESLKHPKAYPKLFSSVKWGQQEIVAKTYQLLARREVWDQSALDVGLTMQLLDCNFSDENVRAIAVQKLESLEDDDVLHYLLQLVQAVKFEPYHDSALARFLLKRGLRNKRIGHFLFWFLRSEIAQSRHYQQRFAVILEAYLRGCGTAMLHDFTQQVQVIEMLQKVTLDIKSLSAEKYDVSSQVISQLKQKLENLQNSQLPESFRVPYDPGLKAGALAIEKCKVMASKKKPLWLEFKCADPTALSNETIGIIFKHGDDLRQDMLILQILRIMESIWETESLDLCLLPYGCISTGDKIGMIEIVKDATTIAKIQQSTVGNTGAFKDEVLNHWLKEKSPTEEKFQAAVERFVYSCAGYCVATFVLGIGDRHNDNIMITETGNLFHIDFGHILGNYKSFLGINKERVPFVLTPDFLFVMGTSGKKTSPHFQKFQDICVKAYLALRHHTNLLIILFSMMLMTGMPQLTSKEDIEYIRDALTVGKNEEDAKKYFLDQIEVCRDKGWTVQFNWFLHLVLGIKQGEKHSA

| SMILES | IC50 [1] [nM] | IC50 [2] [nM] | Ratio IC50 (Homo sapiens) | IC50 [3] [nM] | IC50 [4] [nM] | solubility [5] [µg/mL] | Papp [6] [×10⁻⁶ cm/s] |
| --- | --- | --- | --- | --- | --- | --- | --- |
| CC(=O)Nc1nc(C)c(-c2cnc(S(C)(=O)=O)o2)s1 | 195 | 222 | 16 | 12 |  |  |  |
| CC(=O)Nc1nc(C)c(-c2cnc(Oc3cccnc3)o2)s1 |  | 1670 |  | 117 |  |  |  |
| CC(=O)Nc1nc(C)c(-c2cnc(Sc3cccnc3)o2)s1 | 112 | 279 | 7 | 16 |  |  |  |
| CC(=O)Nc1nc(C)c(-c2csc(Nc3cccc(C(=O)O)c3)n2)s1 |  |  |  |  | 5 |  |  |
| CC(=O)Nc1nc(C)c(-c2cnc(Nc3cccnc3)o2)s1 | 102 | 431 | 9 | 12 |  |  |  |
| CC(=O)Nc1nc(C)c(-c2cnc(CC(F)(F)F)o2)s1 | 43 | 88 | 4 | 10 |  |  |  |
| CC(=O)Nc1nc(C)c(-c2cnc(Nc3ccc(Cl)nc3)o2)s1 |  | 1040 |  | 24 |  |  |  |
| CC(=O)Nc1nc(C)c(-c2cnc(N(C)C)o2)s1 |  | 1220 |  | 46 |  |  |  |
| CC(=O)Nc1nc(C)c(-c2cnc(C(C)(C)O)o2)s1 |  | 369 |  | 25 |  |  |  |
| CC(=O)Nc1nc(C)c(-c2cnc(-c3cccnc3)o2)s1 | 46 | 59 | 15 | 3 |  | 0.39 (≈ 1.3 µM) | 77.3 |
| CC(=O)Nc1nc(C)c(-c2cnc(C(C)(C)C)o2)s1 | 15 | 113 | 5 | 3 |  | 35.2 (≈ 126 µM) | 88.4 |
| CSc1ncc(-c2sc(NC(C)=O)nc2C)o1 |  | 322 |  | 22 |  |  |  |
| CC(=O)Nc1nc(C)c(-c2cnc(Nc3cccc(C(=O)O)c3)o2)s1 | 328 | > 10000 | 27 | 12 |  |  | 1.4 |
| CC(=O)Nc1nc(C)c(-c2cnc(N3CCCC(O)C3)o2)s1 (stereo not given) |  | 237 |  | 14 |  |  |  |
| CC(=O)Nc1nc(C)c(-c2cnc(Cc3cccc(C(=O)O)c3)o2)s1 |  | > 10000 |  | 223 |  |  |  |
| CC(=O)Nc1nc(C)c(-c2cnc(C)o2)s1 |  |  |  | 181 |  |  |  |
| CC(=O)Nc1nc(C)c(-c2cnc(Nc3ccc(Cl)cc3)o2)s1 |  |  |  | 346 |  |  |  |
| CC(=O)Nc1nc(C)c(-c2cnc(Cc3cccnc3)o2)s1 |  |  |  | 95 |  |  |  |
| CC(=O)Nc1nc(C)c(-c2cnc(CO)o2)s1 |  |  |  | 161 |  |  |  |
| CC(=O)Nc1nc(C)c(-c2cnc(N3CCOCC3)o2)s1 |  | 599 |  | 24 |  |  |  |
| COc1ncc(-c2sc(NC(C)=O)nc2C)o1 |  |  |  | 250 |  |  |  |
